Results as given in ChEMBL document CHEMBL3259809, “Oxazolidinone derivatives: cytoxazone-linezolid hybrids induces apoptosis and senescence in DU145 prostate cancer cells” (Eur J Med Chem, 2014).
Activity calls are given as the source filed them. No cut-off for these calls is given here.

Experiments:
[1] = system: DU-145; assay: Cytotoxicity against human DU145 cells; assay type: functional, cell-based
Method in brief: (§1)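 SRB assay. 5000 cells/well were seeded in medium with 10% serum and left 18-20 h at 5% CO2 to adhere. Final compound 0 to 100 μM for 48 h at 37 °C; DMSO vehicle, doxorubicin positive control. Cells fixed in 10% TCA 1 h at 4 °C, stained 30 min with 0.057% SRB, washed with 1% acetic acid. Dye solubilised in 10 mM Tris base, A510 read, IC50 derived.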

[2] = system: HeLa; assay: Cytotoxicity against human HeLa cells; assay type: functional, cell-based; method in brief: as §1
[3] = system: A549; assay: Cytotoxicity against human A549 cells; assay type: functional, cell-based; method in brief: as §1
[4] = system: MCF7; assay: Cytotoxicity against human MCF7 cells; assay type: functional, cell-based; method in brief: as §1
[5] = system: DU-145; assay: Cell cycle arrest in human DU145 cells assessed as accumulation at S phase at 25 uM after 48 hrs by propidium iodide staining-based flow cytometric analysis (reference value: 5.77%); assay type: functional
[6] = system: DU-145; assay: Induction of apoptosis in human DU145 cells assessed as change in mitochondrial membrane potential at 8.5 to 20 uM after 24 hrs by JC-1 dye-based assay; assay type: functional, cell-based
Method in brief: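 DU145 seeded in 24-well plates and left 18 h at 37 °C, 5% CO2, then treated for 24 h, DMSO control. Stained with JC-1 working solution (stock mixed 1:1 with growth medium) for 20 min at 37 °C. Washed twice with medium, then red (aggregate) versus green (monomer) fluorescence viewed by microscopy.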

[7] = system: DU-145; assay: Cell cycle arrest in human DU145 cells assessed as accumulation at G0/G1 phase at 25 uM after 48 hrs by propidium iodide staining-based flow cytometric analysis (reference value: 70.54%); assay type: functional
[8] = system: DU-145; assay: Cell cycle arrest in human DU145 cells assessed as accumulation at G2/M phase at 25 uM after 48 hrs by propidium iodide staining-based flow cytometric analysis (reference value: 23.09%); assay type: functional
[9] = system: DU-145; assay: Cell cycle arrest in human DU145 cells assessed as accumulation at G0/G1 phase at 20 uM after 48 hrs by propidium iodide staining-based flow cytometric analysis (reference value: 70.54%); assay type: functional
[10] = system: DU-145; assay: Cell cycle arrest in human DU145 cells assessed as accumulation at S phase at 10 uM after 48 hrs by propidium iodide staining-based flow cytometric analysis (reference value: 5.77%); assay type: functional
[11] = system: DU-145; assay: Cell cycle arrest in human DU145 cells assessed as accumulation at G0/G1 phase at 10 uM after 48 hrs by propidium iodide staining-based flow cytometric analysis (reference value: 70.54%); assay type: functional
[12] = system: DU-145; assay: Induction of senescence in human DU145 cells at 5 to 25 uM after 48 hrs by SA-beta-gal staining-based microscopic analysis; assay type: functional, cell-based
Method in brief: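 DU145 in 24-well plates treated for 48 h. Cells washed with PBS and fixed 5 min at room temperature in 2% formaldehyde/0.2% glutaraldehyde. Stained overnight at 37 °C in 40 mM citric acid/Na phosphate (pH 6.0), 5 mM each ferro- and ferricyanide, 150 mM NaCl, 2 mM MgCl2, 1 mg/ml X-gal. Positive cells observed and photographed by microscopy.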

[13] = system: DU-145; assay: Cell cycle arrest in human DU145 cells assessed as accumulation at S phase at 5 uM after 48 hrs by propidium iodide staining-based flow cytometric analysis (reference value: 5.77%); assay type: functional
[14] = system: DU-145; assay: Cell cycle arrest in human DU145 cells assessed as accumulation at G2/M phase at 20 uM after 48 hrs by propidium iodide staining-based flow cytometric analysis (reference value: 23.09%); assay type: functional
[15] = system: DU-145; assay: Cell cycle arrest in human DU145 cells assessed as accumulation at G2/M phase at 5 uM after 48 hrs by propidium iodide staining-based flow cytometric analysis (reference value: 23.09%); assay type: functional
[16] = system: DU-145; assay: Cell cycle arrest in human DU145 cells assessed as accumulation at S phase at 20 uM after 48 hrs by propidium iodide staining-based flow cytometric analysis (reference value: 5.77%); assay type: functional
[17] = system: DU-145; assay: Cell cycle arrest in human DU145 cells assessed as accumulation at S phase at 15 uM after 48 hrs by propidium iodide staining-based flow cytometric analysis (reference value: 5.77%); assay type: functional
[18] = system: DU-145; assay: Induction of apoptosis in human DU145 cells assessed as caspase-9 activation using Ac-LEHD-AFC as substrate after 48 hrs by fluorometric analysis; assay type: functional, cell-based
Method in brief: (§2)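 DU145 exposed to several concentrations for 48 h; DMSO negative, doxorubicin positive control. Cells lysed in 50 mM HEPES, 5 mM CHAPS, 5 mM DTT, pH 7.5. Lysate incubated with substrate in 20 mM HEPES pH 7.5, 0.1% CHAPS, 2 mM EDTA, 5 mM DTT for 2 h at 37 °C. AMC read at ex/em 380/460 nm (caspase-3), AFC at 400/505 nm (caspase-9). Values normalised to Bradford protein and expressed relative to DMSO; triplicates, means.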

[19] = system: DU-145; assay: Cell cycle arrest in human DU145 cells assessed as accumulation at G0/G1 phase at 5 uM after 48 hrs by propidium iodide staining-based flow cytometric analysis (reference value: 70.54%); assay type: functional
[20] = system: DU-145; assay: Cytotoxicity against human DU145 cells assessed as inhibition of colony formation on soft agar media after 9 days by crystal violet staining-based microscopic analysis; assay type: functional, cell-based
Method in brief: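 Soft agar assay. Base layer was 0.5% agar in growth medium with 10% serum. On top, 2.5×10^4 DU145 cells were set in 0.35% agar containing compound (0–25 μM). Medium plus compound replenished every 3 days for 9 days. Stained with 0.005% crystal violet, then colonies photographed and counted under a microscope.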

[21] = system: DU-145; assay: Cytotoxicity against human DU145 cells assessed as change in cell morphology at 5 to 25 uM after 48 hrs by microscopic analysis; assay type: functional, cell-based
Method in brief: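 DU145 cells seeded in 24-well plates and left 18-20 h, then exposed to increasing concentrations for 48 h with a DMSO comparison. Morphology examined and imaged by light microscopy.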

[22] = system: DU-145; assay: Cell cycle arrest in human DU145 cells assessed as accumulation at G2/M phase at 15 uM after 48 hrs by propidium iodide staining-based flow cytometric analysis (reference value: 23.09%); assay type: functional
[23] = system: DU-145; assay: Cell cycle arrest in human DU145 cells assessed as accumulation at G2/M phase at 10 uM after 48 hrs by propidium iodide staining-based flow cytometric analysis (reference value: 23.09%); assay type: functional
[24] = system: DU-145; assay: Cell cycle arrest in human DU145 cells assessed as accumulation at G0/G1 phase at 15 uM after 48 hrs by propidium iodide staining-based flow cytometric analysis (reference value: 70.54%); assay type: functional
[25] = system: DU-145; assay: Induction of apoptosis in human DU145 cells assessed as caspase-3 activation using Ac-DEVD-AMC as substrate after 48 hrs by fluorometric analysis; assay type: functional, cell-based; method in brief: as §2

In the case of COc1ccc([C@H]2NC(=O)O[C@@H]2CO)cc1, the IC50 [1] is reported as 40.6 µM, the IC50 [2] is reported as 56.7 µM and the IC50 [3] is reported as 31.2 µM. It also gave an IC50 [4] greater than 100 µM.

For COc1ccc([C@@H]2[C@@H](CNC(C)=O)OC(=O)N2c2ccc(N3CCOCC3)c(F)c2)cc1, the IC50 [1] was 26.8 µM, the IC50 [2] was 51.3 µM and the IC50 [3] was 54.4 µM. For the same compound, the IC50 [4] was greater than 100 µM.

With COc1ccc([C@@H]2[C@@H](COC(=O)c3ccccc3)OC(=O)N2c2ccc(N3CCOCC3)c(F)c2)cc1 the IC50 [1] was 21.1 µM, the IC50 [2] was 57.6 µM and the IC50 [3] was 23.9 µM. It also gave an IC50 [4] of 74 µM.

In the case of C=CC(=O)OCCC(=O)OC[C@@H]1OC(=O)N(c2ccc(N3CCOCC3)c(F)c2)[C@@H]1c1ccc(OC)cc1, the IC50 [1] is reported as 31.8 µM, the IC50 [2] is reported as 28.6 µM and the IC50 [3] is reported as 42.4 µM. It also gave an IC50 [4] of 61.5 µM.

Work on COc1ccc([C@@H]2[C@@H](CCO)OC(=O)N2c2ccc(N3CCOCC3)c(F)c2)cc1 yielded an IC50 [1] of 69.5 µM, an IC50 [2] of 43.2 µM and an IC50 [3] of 30.3 µM. It also gave an IC50 [4] greater than 100 µM.

COc1ccc([C@@H]2[C@@H](CN)OC(=O)N2c2ccc(N3CCOCC3)c(F)c2)cc1 gave an IC50 [1] of 33 µM, an IC50 [2] greater than 100 µM and an IC50 [3] of 21.2 µM. It also gave an IC50 [4] greater than 100 µM.

Work on COc1ccc([C@@H]2[C@H](CO)OC(=O)N2c2ccc(N3CCOCC3)c(F)c2)cc1 yielded an IC50 [1] of 38.5 µM, an IC50 [2] of 35.9 µM and an IC50 [3] of 43.2 µM. For the same compound, the IC50 [4] was 36.1 µM.

Work on C=CC(=O)OCCC(=O)OC[C@H]1OC(=O)N(c2ccc(N3CCOCC3)c(F)c2)[C@@H]1c1ccc(OC)cc1 yielded an IC50 [1] of 8.69 µM, an IC50 [2] of 42.7 µM and an IC50 [3] of 14.2 µM. For the same compound, the IC50 [4] was 38.2 µM.

For COc1cccc2c1C(=O)c1c(O)c3c(c(O)c1C2=O)C[C@@](O)(C(=O)CO)C[C@@H]3O[C@H]1C[C@H](N)[C@H](O)[C@H](C)O1 [DOXORUBICIN], the IC50 [1] was 6.7 µM, the IC50 [2] was 10.9 µM and the IC50 [3] was 8.4 µM.

Work on COc1ccc([C@H]2NC(=O)O[C@H]2CO)cc1 yielded an IC50 [1] of 46.5 µM, an IC50 [2] of 26 µM and an IC50 [3] of 25.5 µM. For the same compound, the IC50 [4] was 82.4 µM.

With C=C[C@H]1OC(=O)N(c2ccc(N3CCOCC3)c(F)c2)[C@@H]1c1ccc(OC)cc1 the IC50 [1] was 48.2 µM, the IC50 [2] was 48.6 µM and the IC50 [3] was 24.4 µM. The IC50 [4] was 70 µM.

With COc1ccc([C@@H]2[C@@H](CO)OC(=O)N2c2ccc(N3CCOCC3)c(F)c2)cc1 the IC50 [1] was 24.9 µM, the IC50 [2] was 86.6 µM and the IC50 [3] was 24.6 µM. The IC50 [4] was greater than 100 µM.

CC[C@H]1OC(=O)N(c2ccc(N3CCOCC3)c(F)c2)[C@@H]1c1ccc(OC)cc1 was tested, and the Activity [5] was 0.79%, the Activity [6] was “Active” and the Activity [7] was 91.11%. The Activity [8] was 6.54%, the Activity [9] was 80.5% and the Activity [10] was 3.85%. For the same compound, the Activity [11] was 75.29%, the Activity [12] was “Active” and the Activity [13] was 4.61%. The Activity [14] was 16.19%, the Activity [15] was 19.45% and the IC50 [1] was 9.47 µM. For the same compound, the Activity [16] was 1.93%, the Activity [17] was 3.56% and the Activity [18] was “Dose-dependent effect”. The IC50 [2] was 23.3 µM, the Activity [19] was 75.65% and the inhibition [20] was “Dose-dependent effect”. The Activity [21] was “Active”, the Activity [22] was 16.7% and the IC50 [3] was 13.4 µM. The Activity [23] was 20.49%, the Activity [24] was 79.14% and the IC50 [4] was greater than 100 µM. The Activity [25] was “Dose-dependent effect”.

C=C[C@H]1OC(=O)N[C@@H]1c1ccc(OC)cc1 showed an IC50 [1] of 32.8 µM, an IC50 [2] of 39.8 µM and an IC50 [3] of 21.3 µM. It also gave an IC50 [4] greater than 100 µM.

With COc1ccc([C@@H]2[C@H](COC(=O)c3ccccc3)OC(=O)N2c2ccc(N3CCOCC3)c(F)c2)cc1 the IC50 [1] was 30.8 µM, the IC50 [2] was 19.2 µM and the IC50 [3] was 24.8 µM. For the same compound, the IC50 [4] was 69.4 µM.
